No end group written: not given here.
Assays:
[1] = target: T1, Human Gemin4 protein (Homo sapiens, UniProt P57678); assay: MicroScale thermophoresis; type: binding
T1 sequence (P57678 1-1058): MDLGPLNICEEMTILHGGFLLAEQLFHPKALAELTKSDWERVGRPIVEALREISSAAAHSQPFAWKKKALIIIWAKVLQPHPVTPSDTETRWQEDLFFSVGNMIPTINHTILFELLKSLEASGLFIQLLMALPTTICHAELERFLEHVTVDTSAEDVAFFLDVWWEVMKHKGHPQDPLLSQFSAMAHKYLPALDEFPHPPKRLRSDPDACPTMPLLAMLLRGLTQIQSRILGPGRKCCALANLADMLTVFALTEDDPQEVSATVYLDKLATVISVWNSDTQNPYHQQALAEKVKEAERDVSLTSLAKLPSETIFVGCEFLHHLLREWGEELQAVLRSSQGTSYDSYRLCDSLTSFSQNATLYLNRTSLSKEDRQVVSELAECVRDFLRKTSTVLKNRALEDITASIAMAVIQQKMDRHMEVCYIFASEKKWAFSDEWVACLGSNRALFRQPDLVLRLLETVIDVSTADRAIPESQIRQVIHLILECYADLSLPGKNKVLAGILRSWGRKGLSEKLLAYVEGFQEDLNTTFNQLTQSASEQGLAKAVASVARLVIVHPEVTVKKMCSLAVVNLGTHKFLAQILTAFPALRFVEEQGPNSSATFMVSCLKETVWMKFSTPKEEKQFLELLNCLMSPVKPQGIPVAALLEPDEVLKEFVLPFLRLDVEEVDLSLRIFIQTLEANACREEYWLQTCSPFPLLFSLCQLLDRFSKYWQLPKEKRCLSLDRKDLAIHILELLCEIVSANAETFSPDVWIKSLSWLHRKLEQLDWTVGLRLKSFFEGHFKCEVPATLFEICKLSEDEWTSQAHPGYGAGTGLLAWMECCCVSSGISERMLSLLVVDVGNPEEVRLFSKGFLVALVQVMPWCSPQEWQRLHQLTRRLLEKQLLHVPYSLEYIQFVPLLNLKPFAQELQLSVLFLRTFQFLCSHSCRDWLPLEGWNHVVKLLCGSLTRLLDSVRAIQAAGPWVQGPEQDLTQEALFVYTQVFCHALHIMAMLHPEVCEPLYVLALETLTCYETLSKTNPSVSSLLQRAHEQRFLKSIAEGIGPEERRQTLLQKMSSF
In short: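 Human Gemin4 expressed in HEK293 cells and labelled with Cy5 through cysteine sulfhydryl groups. Binding of the test peptide to the labelled protein was measured by microscale thermophoresis, and affinity was derived with the instrument's affinity analysis tool.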

[2] = test system: Gemin4; assay: Co-IP, XLH-36/Gemin4; type: binding; conditions: endogenous interaction, Fig. 5E
[3] = test system: Gemin4; assay: yeast two-hybrid assay; type: binding; conditions: DDO medium SD/Trp-/Leu-, TDO medium SD/Trp-/Leu-/HIS-
[4] = test system: Gemin4; assay: Immunofluorescence co-staining XLH-36/Gemin4; type: cell-based; conditions: MDA-MB-231 cells, confocal immunofluorescence
In short: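 Cells fixed 15 min at RT in β-galactosidase staining fixative, permeabilised with Triton X-100 for 15 min, blocked in 5% BSA for 30 min at RT. Primary antibody overnight at 4 °C, then secondary antibodies 2 h at RT in the dark. DAPI counterstain 10 min in the dark; imaged by fluorescence microscopy. PBS washes between steps.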

## MRQGPSTEVPGRAPRPRGPAASRADPSLRPEGGQDP [XLH-36]
[1]
  Kd: 4.76 µM
[2]
  interaction with Gemin4: only Gemin4 was confirmed to interact with XLH-36
[3]
  direct interaction with Gemin4: supported the direct interaction between XLH-36 and Gemin4
[4]
  IF interaction with Gemin4: XLH-36 indeed interacted with Gemin4

From publication PMC12738293 (Oncogene, 2025)
